From ChEMBL document CHEMBL1149247, “New COX-2/5-LOX inhibitors: apoptosis-inducing agents potentially useful in prostate cancer chemotherapy” (J Med Chem, 2004)
The source made the active and inactive calls. The rule behind the calls is not given here.

Experiments:
[1] = molecular target: Prostaglandin G/H synthase 1 (Homo sapiens, UniProt P23219); experiment: Inhibition of COX1 expressed in CHO cells assessed as inhibition of arachidonic acid-stimulated PGE2 production by enzyme immunoassay; assay type: functional, cell-based
LNCaP [2] = experiment: Cell cycle arrest in human LNCaP cells by accumulation at subG1 phase at 10 uM after 72 hrs by FACS flow cytometry; assay type: functional
Method in brief: (§1)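 LNCaP or PC 3 cells seeded in 6-well plates, synchronized 24 h in serum-free medium, treated 72 h with varying compound concentrations; trypsinized cells pooled with supernatants, pelleted, fixed in cold ethanol overnight at 4 °C, then 30 min in PBS with RNase and propidium iodide. FACScan flow cytometry quantified sub-G1 (sub-diploid), G1, S and G2-M fractions as percent of cells.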

PC-3 [3] = experiment: Cell cycle arrest in human PC3 cells by accumulation at G2M phase at 100 uM after 72 hrs by FACS flow cytometry; assay type: functional; method in brief: as §1
LNCaP [4] = experiment: Cell cycle arrest in human LNCaP cells by accumulation at subG1 phase at 100 uM after 72 hrs by FACS flow cytometry; assay type: functional; method in brief: as §1
LNCaP [5] = experiment: Cell cycle arrest in human LNCaP cells by accumulation at S phase at 100 uM after 72 hrs by FACS flow cytometry; assay type: functional; method in brief: as §1
LNCaP [6] = experiment: Antiproliferative activity against androgen-sensitive human LNCaP cells after 72 hrs by MTT test; assay type: functional, cell-based
Method in brief: (§2)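 Prostate carcinoma cells kept at 37 °C, 5% CO2 in RPMI 1640 with 10% fetal calf serum; seeded 1.8 × 10⁴ (PC 3) or 5.0 × 10⁴ (LNCaP) cells/well, grown 3 days, serum-starved 24 h for synchronization, then exposed 72 h to compounds in medium (<0.1% DMSO); growth read by colorimetric MTT. Mean of at least four independent determinations; single-dose lines at 100 μM.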

LNCaP [7] = experiment: Cell cycle arrest in human LNCaP cells by accumulation at G1 phase at 100 uM after 72 hrs by FACS flow cytometry; assay type: functional; method in brief: as §1
PC-3 [8] = experiment: Cell cycle arrest in human PC3 cells by accumulation at subG1 phase at 100 uM after 72 hrs by FACS flow cytometry; assay type: functional; method in brief: as §1
LNCaP [9] = experiment: Cell cycle arrest in human LNCaP cells by accumulation at S phase at 10 uM after 72 hrs by FACS flow cytometry; assay type: functional; method in brief: as §1
LNCaP [10] = experiment: Cell cycle arrest in human LNCaP cells by accumulation at G2M phase at 100 uM after 72 hrs by FACS flow cytometry; assay type: functional; method in brief: as §1
PC-3 [11] = experiment: Antiproliferative activity against androgen-independent human PC3 cells at 100 uM after 72 hrs by MTT test; assay type: functional; method in brief: as §2
[12] = molecular target: T1, Polyunsaturated fatty acid 5-lipoxygenase (Homo sapiens, UniProt P09917); experiment: Inhibition of 5LOX in human whole blood assessed as inhibition of calcium ionophore A 23187-stimulated 5HETE production by HPLC analysis; assay type: functional, tissue-based
T1 sequence (P09917 whole entry): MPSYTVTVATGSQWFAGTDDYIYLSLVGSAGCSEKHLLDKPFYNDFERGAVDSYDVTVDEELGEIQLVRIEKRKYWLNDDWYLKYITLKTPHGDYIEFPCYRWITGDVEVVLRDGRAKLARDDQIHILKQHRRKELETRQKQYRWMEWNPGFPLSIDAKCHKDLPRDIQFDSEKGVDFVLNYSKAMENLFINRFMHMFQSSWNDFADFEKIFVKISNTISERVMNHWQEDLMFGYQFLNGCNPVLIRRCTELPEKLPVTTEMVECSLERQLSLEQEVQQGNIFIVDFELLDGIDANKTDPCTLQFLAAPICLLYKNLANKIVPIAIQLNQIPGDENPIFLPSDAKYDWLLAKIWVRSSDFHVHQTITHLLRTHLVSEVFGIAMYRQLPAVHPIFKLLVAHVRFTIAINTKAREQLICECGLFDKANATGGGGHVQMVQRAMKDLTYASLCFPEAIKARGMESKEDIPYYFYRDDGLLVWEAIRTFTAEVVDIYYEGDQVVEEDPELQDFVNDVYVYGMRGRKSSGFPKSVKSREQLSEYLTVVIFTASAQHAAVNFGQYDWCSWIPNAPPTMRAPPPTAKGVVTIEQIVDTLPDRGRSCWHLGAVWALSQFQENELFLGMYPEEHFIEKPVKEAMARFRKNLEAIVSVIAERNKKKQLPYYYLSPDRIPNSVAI
Method in brief: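 Heparinized human whole blood, 1 mL aliquots, preincubated 15 min at 37 °C with compound or DMSO vehicle; then stimulated with 40 μM A 23187 for 15 min at 37 °C. 5-HETE extracted into ethyl acetate, then HPLC on a C18 column, methanol/water/acetic acid 80:20:0.08, pH 6.0, UV at 234 nm. IC50 from n = 2.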

PC-3 [13] = experiment: Cell cycle arrest in human PC3 cells by accumulation at S phase at 100 uM after 72 hrs by FACS flow cytometry; assay type: functional; method in brief: as §1
PC-3 [14] = experiment: Cell cycle arrest in human PC3 cells by accumulation at G1 phase at 100 uM after 72 hrs by FACS flow cytometry; assay type: functional; method in brief: as §1
LNCaP [15] = experiment: Cell cycle arrest in human LNCaP cells by accumulation at G1 phase at 10 uM after 72 hrs by FACS flow cytometry; assay type: functional; method in brief: as §1
LNCaP [16] = experiment: Cell cycle arrest in human LNCaP cells by accumulation at G2M phase at 10 uM after 72 hrs by FACS flow cytometry; assay type: functional; method in brief: as §1
PC-3 [17] = experiment: Cell cycle arrest in human PC3 cells by accumulation at G1 phase at 10 uM after 72 hrs by FACS flow cytometry; assay type: functional; method in brief: as §1
PC-3 [18] = experiment: Cell cycle arrest in human PC3 cells by accumulation at subG1 phase at 10 uM after 72 hrs by FACS flow cytometry; assay type: functional; method in brief: as §1
Homo sapiens = species: Homo sapiens; experiment: Selectivity for COX2 over COX1
Method in brief: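 Ratio of COX-1 to COX-2 IC50s, each taken from PGE2 production in CHO cells transfected with COX-1 or with COX-2. Cells were seeded and, 18 h later, given fresh Ham's F12 with 10% fetal calf serum with or without compound. After 10 min they were stimulated with arachidonic acid, then for 10 min with calcium ionophore A 23187. Intracellular PGE2 was read by enzyme immunoassay, n = 2.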

[19] = molecular target: T2, Prostaglandin G/H synthase 2 (Homo sapiens, UniProt P35354); experiment: Inhibition of COX2 expressed in CHO cells assessed as inhibition of arachidonic acid-stimulated PGE2 production by enzyme immunoassay
T2 sequence (P35354 whole entry): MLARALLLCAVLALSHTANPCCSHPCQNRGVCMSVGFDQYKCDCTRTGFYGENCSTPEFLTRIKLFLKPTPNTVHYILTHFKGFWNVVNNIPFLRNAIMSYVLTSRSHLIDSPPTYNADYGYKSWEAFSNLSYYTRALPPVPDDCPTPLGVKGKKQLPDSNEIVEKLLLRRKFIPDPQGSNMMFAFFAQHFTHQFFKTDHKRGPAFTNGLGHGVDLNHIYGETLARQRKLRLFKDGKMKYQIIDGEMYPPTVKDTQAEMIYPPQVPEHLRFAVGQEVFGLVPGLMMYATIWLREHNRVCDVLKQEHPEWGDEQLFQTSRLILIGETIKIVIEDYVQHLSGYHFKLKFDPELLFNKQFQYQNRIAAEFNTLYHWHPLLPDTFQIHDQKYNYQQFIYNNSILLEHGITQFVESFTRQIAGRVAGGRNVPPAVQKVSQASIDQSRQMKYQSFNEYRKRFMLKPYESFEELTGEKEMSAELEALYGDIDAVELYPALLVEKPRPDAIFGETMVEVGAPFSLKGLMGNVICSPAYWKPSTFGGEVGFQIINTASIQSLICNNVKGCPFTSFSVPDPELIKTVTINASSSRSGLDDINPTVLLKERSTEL

PC-3 [20] = experiment: Cell cycle arrest in human PC3 cells by accumulation at G2M phase at 10 uM after 72 hrs by FACS flow cytometry; assay type: functional; method in brief: as §1
PC-3 [21] = experiment: Inhibition of MMP9 secretion in androgen-independent human PC3 cells; assay type: functional, cell-based
PC-3 [22] = experiment: Antiproliferative activity against androgen-independent human PC3 cells after 72 hrs by MTT test; assay type: functional, cell-based; settings: PC-3, 72 h; method in brief: as §2
PC-3 [23] = experiment: Cell cycle arrest in human PC3 cells by accumulation at S phase at 10 uM after 72 hrs by FACS flow cytometry; assay type: functional; method in brief: as §1

Chain of Prostaglandin G/H synthase 1 (P23219 whole entry): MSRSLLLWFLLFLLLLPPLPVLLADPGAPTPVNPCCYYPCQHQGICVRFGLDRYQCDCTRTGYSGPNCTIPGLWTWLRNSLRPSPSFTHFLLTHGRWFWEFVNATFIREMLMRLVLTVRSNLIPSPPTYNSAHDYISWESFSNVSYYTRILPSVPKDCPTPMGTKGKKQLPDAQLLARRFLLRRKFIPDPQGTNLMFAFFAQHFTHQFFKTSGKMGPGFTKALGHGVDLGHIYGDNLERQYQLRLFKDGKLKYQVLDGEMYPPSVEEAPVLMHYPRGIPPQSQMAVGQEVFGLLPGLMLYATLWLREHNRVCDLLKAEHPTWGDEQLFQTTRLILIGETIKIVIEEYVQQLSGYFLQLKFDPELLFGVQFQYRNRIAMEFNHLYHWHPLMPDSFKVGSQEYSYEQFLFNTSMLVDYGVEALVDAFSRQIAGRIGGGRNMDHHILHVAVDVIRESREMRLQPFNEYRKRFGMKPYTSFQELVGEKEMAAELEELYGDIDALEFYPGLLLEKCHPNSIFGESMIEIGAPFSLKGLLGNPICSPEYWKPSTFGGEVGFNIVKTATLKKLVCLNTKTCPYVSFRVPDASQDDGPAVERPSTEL

`COC1(c2cc(F)cc(OCc3cc(-c4ccccc4)n(-c4ccc(S(C)(=O)=O)cc4)n3)c2)CCOCC1` gave an IC50 [1] of 26.1 µM, an Activity (LNCaP [2]) of 3.6% and an Activity (PC-3 [3]) of 25.9%. For the same compound, the Activity (LNCaP [4]) was 3.9%, the Activity (LNCaP [5]) was 9.9% and the IC50 (LNCaP [6]) was 83.4 µM. For the same compound, the Activity (LNCaP [7]) was 74.2%, the Activity (PC-3 [8]) was 1.2% and the Activity (LNCaP [9]) was 11.2%. The Activity (LNCaP [10]) was 12%, the Activity (PC-3 [11]) was 45% and the IC50 [12] was 0.3 µM. The Activity (PC-3 [13]) was 5.1%, the Activity (PC-3 [14]) was 67.8% and the Activity (LNCaP [15]) was 70.1%. It also gave an Activity (LNCaP [16]) of 14.7%.
`COC1(c2cc(F)cc(OCc3cc(-c4ccccc4)n(-c4ccc(S(N)(=O)=O)cc4)n3)c2)CCOCC1` showed an IC50 [1] of 25.7 µM, an Activity (LNCaP [2]) of 10.8% and an Activity (PC-3 [17]) of 71.5%. For the same compound, the Activity (PC-3 [18]) was 2.1%, the IC50 (LNCaP [6]) was 49.7 µM and the Selectivity ratio (Homo sapiens) was 257. The IC50 [19] was 0.1 µM, the Activity (PC-3 [20]) was 19.5% and the Activity (PC-3 [21]) was “Active”. It also gave an Activity (LNCaP [9]) of 6.9%, an IC50 (PC-3 [22]) of 45.9 µM and an IC50 [12] of 0.74 µM. The Activity (PC-3 [23]) was 6.6%, the Activity (LNCaP [15]) was 74.2% and the Activity (LNCaP [16]) was 8.2%.
